From ChEMBL document CHEMBL1155452, “Oncocin (VDKPPYLPRPRPPRRIYNR-NH2): a novel antibacterial peptide optimized against gram-negative human pathogens” (J Med Chem, 2010)

Assays:
[1] = tested on: Escherichia coli; experiment: Antibacterial activity against Escherichia coli BL21 AI after 20 hrs by broth microdilution assay; format: functional
Outline: (§1)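 Nutrient-broth overnight cultures diluted in 1% TSB; E. coli BL21AI 7.5 × 10^5 cells/well, M. luteus ATCC 10240 2 × 10^6 cells/well. Peptides serially 2-fold diluted in 1% TSB from 128 to typically 0.5 μg/mL. Incubation at 37 °C; A595 read after 20 ± 2 h. MIC is the lowest concentration with absorbance not above medium only. Triplicate.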

[2] = tested on: Micrococcus luteus; experiment: Antibacterial activity against Micrococcus luteus ATCC 10240 after 20 hrs by broth microdilution assay; format: functional; details: ATCC 10240, 20 h; outline: as §1
[3] = Stability in 25% mouse serum assessed as half life at 75 ug/ml by MALDI-TOF-MS analysis; format: ADME, cell-free
Outline: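 Peptide at 75 μg/mL final in pooled mouse serum (undiluted or 25% v:v aqueous), 37 °C. Triplicate aliquots taken at 0, 30, 60, 120 and 240 min and precipitated with 3% TCA on ice for 10 min. Supernatant neutralized with NaOH and analysed by RP-HPLC on C18 with TFA-containing gradient. Amounts expressed relative to 0 min; metabolites identified by MALDI-TOF-MS.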

Work on H-VDKPPYLPRPRPPRRIYN-OH yielded an MIC [1] of 64 µg/mL and an MIC [2] of 128 µg/mL.
In the case of H-VDKPPYLPRPRPPRRIYNNR-NH2, the MIC [1] is reported as 8 µg/mL and the MIC [2] is reported as 8 µg/mL.
H-VDKPPYLPRPRPPRRIYNNR-OH showed an MIC [1] of 8 µg/mL and an MIC [2] of 16 µg/mL.
H-VDKPPYLPRPRPPRRIYNR-OH showed an MIC [1] of 32 µg/mL, an MIC [2] of 64 µg/mL and a half-life at 75 ug/ml [3] of under 30 min.
In the case of H-VDKPPYLPRPRPPRRIYNRN-NH2, the MIC [1] is reported as 16 µg/mL and the MIC [2] is reported as 128 µg/mL.
H-VDKPPYLPRPRPPRRIYNRN-OH showed an MIC [1] of 8 µg/mL and an MIC [2] of 16 µg/mL.
With H-VDKPPYLPRPTPPRRIYNNR-OH the MIC [1] was 128 µg/mL and the MIC [2] was 64 µg/mL.
